Yeast growth tox – yeast growth toxicity, wild-type and mutant, primary screen, cytotoxicity control for eIF2B function restoration project, wild-type and eIF2Bepsilon R284H mutant, A595. S. cerevisiae wild-type growth, A595 turbidity, 16 h. growth inhibition, % at 25 µM (by protocol). 30,000 tested, 0.3% active. AID 685, 2007;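 active means mutant and wild-type yeast strains alike exhibit over 30% growth inhibition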;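 further: 0% = untreated cell controls and 100% = YPD media blanks without cells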
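System: S. cerevisiae wild-type or eIF2Bepsilon-R284H mutant strain; times: 16 h growth with compound, 30 °C; signal: absorbance at 595 nm (turbidity); measure: growth inhibition (%) versus cell controls and blanks; compound: 25 µM single dose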
eIF2B yeast act – GCN4-lacZ reporter reduction in eIF2B-epsilon mutant yeast, primary screen, S. cerevisiae, eIF2B-epsilon R284H, Beta-Glo luminescence | 27,000 tested, 0.91% active | inhibition, % at 25 µM (by protocol);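 active means mutant luminescence inhibited past about 50% while wild type luminescence and mutant growth stay under set limits, limit read from the data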
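Material – yeast eIF2B-epsilon R284H mutant carrying GCN4–beta-galactosidase fusion · Medium – YPD yeast growth medium · Compound – one concentration, 25 µM, 0.25% DMSO · Times – 16 h at 30 °C exposure · Signal – Beta-Glo luminescence plus absorbance at 595 nm · Read-out – % inhibition of reporter signal and growth versus controls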
Active calls of the source: *; . = no result shown. A selection: hits, their analogues and other compounds. The true share with any hit is near 1%.

SMILES	Yeast growth tox	eIF2B yeast act
COc1ccc(-c2cc(-c3ccccc3O)[nH]n2)cc1OC	5	17
COC(=O)c1cc(O)c(OCc2ccccc2)c(O)c1	-11	70*
O=C(c1ccc(Br)o1)N1CCCc2ccccc21	-17	53*
COc1cc(NC(=O)c2ccccc2)c(OC)cc1Cl	9	-3
COCCSc1ccccc1C(=O)N1CCOCC1	9	.
CCOC(=O)N1CCN(C(=O)C2CCCN(S(=O)(=O)c3ccc(C)cc3)C2)CC1 (centres undefined)	12	.
Cc1c(C(=O)NC(C)C)sc2ncn(CC(=O)N3CCC(C)CC3)c(=O)c12	18	7
O=C(COc1ccccc1CNCc1ccccc1)Nc1ccccc1	17	.
CC(=O)c1cccc(-n2nnnc2SCC(=O)Nc2cccc(NC(=O)c3ccco3)c2)c1	7	61*
CCOc1ccc(-c2[nH]ncc2Oc2cccc(OC)c2)c(O)c1	6	-1
COc1ccc(C(=O)OC(COc2ccccc2)Cn2ccnc2)cc1 (centres undefined)	68*	76
Cc1onc(-c2ccccc2)c1C(=O)N1CCN(C)CC1	11	.
CCc1nc2scc(-c3cccs3)c2c(=O)o1	3	-20
O=C1CC(N2CCN(c3nc4ccccc4s3)CC2)C(=O)N1Cc1cccs1 (centres undefined)	73*	-26
Cc1nn(-c2ccccc2)c2c1C(c1c(C)[nH]c(C#N)c1C)C(C#N)=C(N)O2 (centres undefined)	-7	53*
CC(CC(=O)Nc1nc2ccccc2[nH]1)c1ccccc1 (centres undefined)	14	1
O=C(NC1CCCCC1)NC1CC2CCC(C1)N2Cc1nnnn1Cc1ccc2c(c1)OCO2 (centres undefined)	16	4
COCC(=O)Nc1c(C(=O)Nc2ccccc2OC)oc2ccccc12	-17	10
CCOC(=O)Cn1c(=O)c2c(nc3n2CCN3Cc2ccccc2)n(C)c1=O	4	53*
COc1ccc(CCN2C(=S)NC3CC2(C)Oc2ccc([N+](=O)[O-])cc23)cc1OC (centres undefined)	33	.
CC1CCN(CCC(=O)Nc2ccc3c(c2)CCC3)CC1	-20	28
COC(=O)c1cccc(CSc2nnc(C)s2)c1	0	25
CC(=O)/C(C(=N)N1CCN(c2cccc(Cl)c2)CC1)=C(\C)O	.	61*
COC(=O)c1cn(CCOc2ccccc2OC)c2ccccc12	.	7
CC1(C)Cc2c(ccc3ccccc23)C(NNC(=O)c2cccnc2)=N1	-7	-37
SMILES	Yeast growth tox	eIF2B yeast act
COCCN1CCN(c2cc(-c3ccccc3)nc3cc(-c4cccc(F)c4)nn23)CC1	74*	.
CCOC(=O)C(C)c1nc2ccccc2[nH]c1=O (centres undefined)	8	33
COc1ccc(OC)c(NC(=O)CNC(=O)Cn2cnc3ccccc3c2=O)c1	-4	65*
O=C(O)CC(c1cccc2ccccc12)n1cccc1 (centres undefined)	-1	23
CC(=O)Nc1ccccc1-c1nnc(SCc2ccccc2Cl)[nH]c1=O	13	9
Cc1ccc(Oc2ccc(OCC(=O)OC3CCS(=O)(=O)C3)cc2)cc1 (centres undefined)	.	6
C=CCNc1nnc(SC2CC(=O)N(c3ccc(OCCC)cc3)C2=O)s1 (centres undefined)	60*	2
COc1cccc(NC(=O)CN(c2ccc(C)cc2)S(=O)(=O)c2c(C)nn(C)c2C)c1	1	53*
Cc1cc(NC(=O)COC(=O)C(Cc2ccccc2)NC(=O)c2ccco2)no1 (centres undefined)	13	20
COC(=O)c1cc(OC)c(OC)cc1NC(=O)c1ccc(OC)c(OC)c1	-30	0
CN(C)CCN1C(=O)C(O)=C(C(=O)c2cc3ccccc3o2)C1c1ccccn1 (centres undefined)	-12	-44
O=C(Nc1ccccc1C(=O)NC1CCCCC1)c1ccco1	-2	17
CN1CCc2nc(SCCOc3ccccc3)c(C#N)cc2C1	16	70*
CCOc1cc(S(=O)(=O)NCc2ccccn2)ccc1Cl	-18	13
COc1cccc(Oc2cn[nH]c2-c2ccc(OC)cc2O)c1	-9	66*
c1ccc2oc(CCc3nc4ccccc4o3)nc2c1	13	18
O=C(CSc1nnnn1-c1cccc2c1CCCC2)N1CCCCC1	.	15
COc1cc2c(cc1OC)-c1nnc(-c3ccco3)n1C1(CCCC1)C2	.	21
CC(C)OCCCNS(=O)(=O)c1ccc2ccccc2c1	8	15
Fc1ccc(-c2cc3nc(-c4ccccc4)cc(N4CCN(CCN5CCOCC5)CC4)n3n2)cc1	31*	-9
